In PMC6851657 (Clinical Pharmacology and Therapeutics, 2019):
Like-named read-outs stand apart in the source and are kept apart here. Marks after values point to notes of the source that are not given here.

Tests used:
[1] = molecular target: T1, CYP2C9 (Homo sapiens, UniProt P11712); format: in vitro ADME
How it was run: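 Genotype-specific hepatic intrinsic clearance (CLint,h) was back-calculated from population PK total plasma clearance for each CYP2C9 genotype (*1/*1, *1/*2, *1/*3, *2/*2, *2/*3, *3/*3). Clearance was assumed to be entirely CYP-mediated hepatic metabolism, with purely passive hepatocyte uptake. CLint,h was split across CYP2C9, 3A4, 2B6, 2C8 and 2C19 by in vitro phenotyping fm. fu(mic) was set to 1. Values served as SimCYP PBPK inputs.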

[2] = cited from earlier work
[3] = molecular target: T1, CYP2C9; conditions: cited from earlier work
[4] = molecular target: T2, CYP2B6 (Homo sapiens, UniProt P20813); assay: Enzyme phenotyping, intrinsic clearance by retrograde calculation; format: in vitro ADME
T2 sequence (P20813 1-491): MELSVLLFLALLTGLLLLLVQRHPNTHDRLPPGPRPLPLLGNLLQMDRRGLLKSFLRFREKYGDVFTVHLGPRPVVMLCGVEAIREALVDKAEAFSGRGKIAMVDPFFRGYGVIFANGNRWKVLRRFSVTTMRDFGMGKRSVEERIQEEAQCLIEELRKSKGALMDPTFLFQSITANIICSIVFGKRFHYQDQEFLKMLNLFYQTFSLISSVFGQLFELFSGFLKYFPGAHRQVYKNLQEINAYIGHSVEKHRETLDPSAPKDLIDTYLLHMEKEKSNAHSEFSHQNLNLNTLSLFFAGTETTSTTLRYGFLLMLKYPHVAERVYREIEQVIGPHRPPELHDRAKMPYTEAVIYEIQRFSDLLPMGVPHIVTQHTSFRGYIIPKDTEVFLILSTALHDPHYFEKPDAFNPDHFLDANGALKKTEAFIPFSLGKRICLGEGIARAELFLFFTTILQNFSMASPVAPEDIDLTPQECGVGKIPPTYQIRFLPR

[5] = observed, ref Novartis data on file, cited from earlier work; for AUCinf / Cmax / t1/2: GM (CV%; range)
[6] = day 28, observed, cited from earlier work; for AUC(0–24 h) / Cmin: GM (CV%); for Cmax: GM (CV%; 90% CI)
[7] = ref Novartis data on file, 5, cited from earlier work
[8] = cited from earlier work; for AUC decrease: coadministration of itraconazole
[9] = molecular target: CYP2C19 (Homo sapiens, UniProt P33261); assay: Enzyme phenotyping, intrinsic clearance by retrograde calculation; format: in vitro ADME
[10] = single oral 0.25 mg, observed, cited from earlier work
[11] = cited from earlier work; for t1/2 / AUCinf / Cmax / Tmax: observed; for t1/2: GM (CV%); for AUCinf / Cmax: GM (CV%; 90% CI); for Tmax: median (range)
[12] = coadministration of rifampin, CYP2C9*1/*1
[13] = coadministration with fluconazole, CYP2C9*1/*1
[14] = 0.3 mg solution p.o. single dose
[15] = 2.5 mg capsule p.o. single dose
[16] = 2.5 mg solution p.o. single dose
[17] = 17.5 mg capsule p.o. single dose

T1 sequence (P11712 whole entry): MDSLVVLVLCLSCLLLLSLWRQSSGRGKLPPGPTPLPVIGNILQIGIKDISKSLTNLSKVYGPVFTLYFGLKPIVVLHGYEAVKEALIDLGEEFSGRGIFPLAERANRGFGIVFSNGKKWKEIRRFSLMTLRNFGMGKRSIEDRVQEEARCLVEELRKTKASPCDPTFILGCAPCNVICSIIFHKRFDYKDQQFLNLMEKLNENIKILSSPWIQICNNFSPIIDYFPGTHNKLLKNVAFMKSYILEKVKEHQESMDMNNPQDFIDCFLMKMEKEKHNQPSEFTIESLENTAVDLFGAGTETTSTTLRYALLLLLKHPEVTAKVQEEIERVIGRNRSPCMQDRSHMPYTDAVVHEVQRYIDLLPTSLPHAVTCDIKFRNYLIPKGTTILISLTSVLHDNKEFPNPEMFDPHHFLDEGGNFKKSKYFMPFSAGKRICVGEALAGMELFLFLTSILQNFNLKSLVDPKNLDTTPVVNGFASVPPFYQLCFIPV
Sequence of CYP2C19 (P33261 whole entry): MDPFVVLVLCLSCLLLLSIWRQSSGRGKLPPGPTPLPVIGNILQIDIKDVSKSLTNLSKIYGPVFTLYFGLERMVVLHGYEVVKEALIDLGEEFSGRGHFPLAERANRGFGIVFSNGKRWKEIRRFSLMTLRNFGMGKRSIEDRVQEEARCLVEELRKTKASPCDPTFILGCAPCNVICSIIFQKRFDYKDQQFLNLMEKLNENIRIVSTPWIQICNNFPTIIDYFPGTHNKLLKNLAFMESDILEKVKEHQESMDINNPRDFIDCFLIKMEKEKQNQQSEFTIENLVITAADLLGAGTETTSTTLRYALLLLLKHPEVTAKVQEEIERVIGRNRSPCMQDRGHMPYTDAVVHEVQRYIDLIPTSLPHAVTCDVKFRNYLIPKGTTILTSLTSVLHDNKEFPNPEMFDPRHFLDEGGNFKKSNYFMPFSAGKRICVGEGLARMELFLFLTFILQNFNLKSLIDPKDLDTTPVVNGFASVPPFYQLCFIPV

Structure (SMILES): CCc1cc(/C(C)=N/OCc2ccc(C3CCCCC3)c(C(F)(F)F)c2)ccc1CN1CC(C(=O)O)C1 [siponimod]
- fmCYP2C9 ([1]; CYP2C9*1/*1): 0.804
- fmCYP2C9 ([1]; CYP2C9*1/*2): 0.788
- fmCYP2C9 ([1]; CYP2C9*1/*3): 0.678
- fmCYP2C9 ([1]; CYP2C9*2/*2): 0.727
- fmCYP2C9 ([1]; CYP2C9*2/*3): 0.616
- Fraction available from dosage form ([2]; based on amount of siponimod excreted to feces): 0.91 ^c
- Absorption rate constant ([2]; estimated based on PopPK model, ref Novartis data on file): 0.687 ^d 1/hour
- fraction metabolized via CYP2C9 (fm,CYP2C9) ([3]; in vitro phenotyping data): 0.79
- contribution of CYP2C9 to metabolism ([3]; in vitro phenotyping, normalized to 100%): 79.3%
- In vitro intrinsic clearance (CYP2B6) [4]: 0.733 µL/min/pmol
- fmCYP2B6 ([4]; fraction metabolized): 0.004
- AUCinf ([5]; 0.25 mg i.v. single dose): 80.1 (25.6; 47.7–125) ng·hour/mL
- Cmax ([5]; 0.25 mg i.v. single dose): 3.22 (19; 1.88–3.81) ng/mL
- t1/2 ([5]; 0.25 mg i.v. single dose): 27.4 (22.5; 20.1–47.7) h
- Tmax ([5]; 0.25 mg i.v. single dose, median (range)): 2.92 (2.92–2.92) h
- AUCinf ([5]; 0.25 mg p.o. single dose): 67.4 (26; 39.8–105) ng·hour/mL
- Cmax ([5]; 0.25 mg p.o. single dose): 1.71 (24; 0.920–2.30) ng/mL
- t1/2 ([5]; 0.25 mg p.o. single dose): 26.7 (22; 17.2–43.8) h
- AUC(0–24 h) ([6]; 0.3 mg solution p.o. q.d.): 97.9 (19) ng·hour/mL
- Cmin ([6]; 0.3 mg solution p.o. q.d.): 2.83 (27) ng/mL
- Cmax ([6]; 0.3 mg solution p.o. q.d.): 5.13 (16; 4.76–5.86) ng/mL
- AUC(0–24 h) ([6]; 1 mg solution p.o. q.d.): 282 (16) ng·hour/mL
- Cmin ([6]; 1 mg solution p.o. q.d.): 7.74 (20) ng/mL
- Cmax ([6]; 1 mg solution p.o. q.d.): 14.9 (10; 14.0–15.9) ng/mL
- AUC(0–24 h) ([6]; 2.5 mg capsule p.o. q.d.): 692 (45) ng·hour/mL
- Cmin ([6]; 2.5 mg capsule p.o. q.d.): 15.2 (120) ng/mL
- Cmax ([6]; 2.5 mg capsule p.o. q.d.): 38.3 (37; 29.1–47.4) ng/mL
- AUC(0–24 h) ([6]; 10 mg capsule p.o. q.d.): 2,580 (24) ng·hour/mL
- Cmin ([6]; 10 mg capsule p.o. q.d.): 70.6 (29) ng/mL
- Cmax ([6]; 10 mg capsule p.o. q.d.): 147 (24; 126–168) ng/mL
- AUC(0–24 h) ([6]; 20 mg capsule p.o. q.d.): 6,370 (23) ng·hour/mL
- Cmin ([6]; 20 mg capsule p.o. q.d.): 166 (88) ng/mL
- Cmax ([6]; 20 mg capsule p.o. q.d.): 359 (17; 325–394) ng/mL
- lower total body clearance from plasma vs CYP2C9*1/*1 ([7]; CYP2C9*1/*3): 35–38%
- lower total body clearance from plasma vs CYP2C9*1/*1 ([7]; CYP2C9*2/*2): 20%
- lower total body clearance from plasma vs CYP2C9*1/*1 ([7]; CYP2C9*2/*3): 45–48%
- lower total body clearance from plasma vs CYP2C9*1/*1 ([7]; CYP2C9*3/*3): 74%
- AUC decrease ([8]; CYP2C9*1/*2): 9–10%
- AUC decrease ([8]; CYP2C9*1/*3): 24%
- AUC reduction [8, 12]: 57%
- Cmax reduction [8, 12]: 45%
- AUC increase [8, 13]: increased approximately two fold
- Cmax increase [8, 13]: ~ 10%
- fmCYP2C19 ([9]; fraction metabolized): 0.001
- CLint (CYP2C19) ([9]; retrograde calculator from CL 3.12 L/hour, fu(mic) set to 1): 0.593 µL/min/pmol
- AUCinf ([10]; CYP2C9*1/*1): 70.5 (21.2) ng·hour/mL
- t1/2 ([10]; CYP2C9*1/*1): 28.1 (18.5) h
- AUCinf ([10]; CYP2C9*2/*3): 144 (15.7) ng·hour/mL
- Cmax ([10]; CYP2C9*2/*3): 2.45 (13.1) ng/mL
- t1/2 ([10]; CYP2C9*2/*3): 50.9 (31.7) h
- AUCinf ([10]; CYP2C9*3/*3): 271 (22.4) ng·hour/mL
- Cmax ([10]; CYP2C9*3/*3): 2.35 (29.0) ng/mL
- t1/2 ([10]; CYP2C9*3/*3): 126 (12.7) h
- t1/2 [11, 14]: 33.21 (28) h
- AUCinf [11, 14]: 89.3 (20; 79.2–99.4) ng·hour/mL
- Cmax [11, 14]: 2.26 (6; 2.17–2.34) ng/mL
- Tmax [11, 14]: 5 (4.00–8.00) h
- t1/2 ([11]; 1 mg solution p.o. single dose): 45.7 (26) h
- AUCinf ([11]; 1 mg solution p.o. single dose): 349 (28; 292–406) ng·hour/mL
- Cmax ([11]; 1 mg solution p.o. single dose): 7.43 (42; 5.37–9.50) ng/mL
- Tmax ([11]; 1 mg solution p.o. single dose): 5 (4.00–15.7) h
- t1/2 [11, 15]: 29.3 (17) h
- AUCinf [11, 15]: 745 (25; 632–858) ng·hour/mL
- Cmax [11, 15]: 19.3 (19; 17.1–21.5) ng/mL
- Tmax [11, 15]: 6 (4.00–8.00) h
- t1/2 [11, 16]: 27.0 (22) h
- AUCinf [11, 16]: 766 (36; 598–935) ng·hour/mL
- Cmax [11, 16]: 21.9 (35; 16.7–27.0) ng/mL
- Tmax [11, 16]: 4 (3.00–8.00) h
- t1/2 ([11]; 5 mg capsule p.o. single dose): 31.3 (19) h
- AUCinf ([11]; 5 mg capsule p.o. single dose): 1,260 (20; 1,149–1,384) ng·hour/mL
- Cmax ([11]; 5 mg capsule p.o. single dose): 38.5 (21; 33.5–41.5) ng/mL
- Tmax ([11]; 5 mg capsule p.o. single dose): 3 (2.00–8.00) h
- t1/2 ([11]; 10 mg capsule p.o. single dose): 32.0 (17) h
- AUCinf ([11]; 10 mg capsule p.o. single dose): 2,710 (14; 2,507–2,915) ng·hour/mL
- Cmax ([11]; 10 mg capsule p.o. single dose): 77.3 (25; 64.8–89.7) ng/mL
- Tmax ([11]; 10 mg capsule p.o. single dose): 5 (3.82–16.0) h
- t1/2 [11, 17]: 42.3 (38) h
- AUCinf [11, 17]: 4,230 (25; 3,666–4,792) ng·hour/mL
- Cmax [11, 17]: 111 (32; 93.7–128.4) ng/mL
- Tmax [11, 17]: 4 (2.00–8.00) h
- t1/2 ([11]; 25 mg capsule p.o. single dose): 47.7 (20) h
- AUCinf ([11]; 25 mg capsule p.o. single dose): 8,140 (24; 6,987–9,302) ng·hour/mL
- Cmax ([11]; 25 mg capsule p.o. single dose): 217 (29; 180–254) ng/mL
- Tmax ([11]; 25 mg capsule p.o. single dose): 3.50 (1.50–12.0) h
- t1/2 ([11]; 75 mg capsule p.o. single dose): 56.7 (12) h
- Cmax ([11]; 75 mg capsule p.o. single dose): 491 (51; 346–637) ng/mL
- Tmax ([11]; 75 mg capsule p.o. single dose): 6 (2.00–24.00) h
- elimination half‐life (t1/2), range [11]: 22 to 38 h
- mean elimination half‐life (t1/2) [11]: ~ 30 hours
